{"data": "Assay results gathered from unrelated publications", "note": "Lines come from different studies, so protocols differ."}
{"Compound": "C[C@H]1CN(C)CCCN1c1nccc(-c2noc([C@@]3(C)CCCc4sc(N)c(C#N)c43)n2)n1", "tested on": "BaF3", "assay": "cell growth or viability", "conditions": "72 h", "measurement": "EC50", "result": "0.41 µM"}
{"Compound": "Nc1nn2c(-c3ccc(Cl)cc3Cl)cc(-c3ccc(OCc4ccccc4)cc3)nc2c1N=Nc1ccc(F)cc1", "tested on": "Saccharomyces cerevisiae", "assay": "microbial killing, broth dilution", "test system": "ATCC9763", "measurement": "MFC", "result": "62.5 µg/mL"}
{"Compound": "CCOC(=O)C1=C(CN2CCC(C(=O)Nc3cccc(B(O)O)c3)C2)NC(c2nccs2)=NC1c1ccc(F)cc1Br (stereo not drawn)", "tested on": "Hepatitis B virus", "assay": "viral replication, inhibitor, qPCR", "test system": "HepDES19", "conditions": "72 h", "measurement": "EC50", "result": "0.9 µM"}
{"Compound": "CNC(=S)NN=Cc1ccc(O)c(OC)c1", "tested on": "Leishmania tropica", "assay": "parasite growth", "test system": "J774.A1", "conditions": "72 h, intracellular, amastigote", "measurement": "IC50", "result": "248 µM"}
{"Compound": "COc1cc(N=C2C(=O)N(Cc3ccccc3)c3ccccc32)cc(OC)c1", "tested on": "L02", "assay": "cell growth or viability, MTT", "conditions": "48 h", "measurement": "IC50", "result": "> 100 µM"}
{"Compound": "CCOC(=O)C1=C(CN2CCC[C@@H]2C(=O)Nc2cccc(B(O)O)c2)NC(c2nccs2)=N[C@H]1c1ccc(F)cc1Br", "tested on": "Hepatitis B virus", "assay": "viral replication, inhibitor, qPCR", "test system": "HepDES19", "conditions": "72 h", "measurement": "EC50", "result": "0.12 µM"}
{"Compound": "Cc1nc(Nc2ncc(C(=O)Nc3c(C)cccc3Cl)s2)cc(N2CC[C@H](O)C2)n1", "tested on": "NALM-6", "assay": "cell growth or viability, ATP luminescence", "conditions": "10 µM, 72 h", "measurement": "inhibition", "result": "68%"}
{"Compound": "Fc1ccc(C=NNC(=S)Nc2cccnc2)cc1", "tested on": "Leishmania tropica", "assay": "parasite growth, MTT", "conditions": "72 h, promastigote", "measurement": "IC50", "result": "314 µM"}
{"Compound": "CCOC(=O)C1=C(CN2CCC[C@@H]2C(=O)Nc2ccc(B(O)O)cc2)NC(c2nccs2)=N[C@H]1c1ccc(F)cc1Br", "tested on": "Hepatitis B virus", "assay": "viral replication, inhibitor, qPCR", "test system": "HepDES19", "conditions": "72 h", "measurement": "EC50", "result": "0.07 µM"}
{"Compound": "CNC(=S)NN=Cc1ccc([N+](=O)[O-])cc1", "tested on": "Leishmania tropica", "assay": "parasite growth", "test system": "J774.A1", "conditions": "72 h, intracellular, amastigote", "measurement": "IC50", "result": "258 µM"}
{"Compound": "Cc1ccc(CN2C(=O)C(=Nc3cccc(Cl)c3)c3ccccc32)cc1", "tested on": "L02", "assay": "cell growth or viability, MTT", "conditions": "48 h", "measurement": "IC50", "result": "4.76 µM"}
{"Compound": "C[C@H](Oc1nccc(-c2noc([C@@]3(C)CCCc4sc(N)c(C#N)c43)n2)n1)[C@@H]1CCCN1C", "tested on": "BaF3", "assay": "cell growth or viability", "conditions": "72 h", "measurement": "EC50", "result": "0.317 µM"}
{"Compound": "O=C1C(=Nc2ccccc2I)c2ccccc2N1Cc1ccc(Br)cc1", "tested on": "L02", "assay": "cell growth or viability, MTT", "conditions": "48 h", "measurement": "IC50", "result": "35.2 µM"}
{"Compound": "Cc1nc(NC(=O)N2CCC[C@H]2C(N)=O)sc1-c1ccnc(C(C)(C)C(F)(F)F)c1", "tested on": "MFM-223", "assay": "cell growth or viability, ATP luminescence", "conditions": "5 days", "measurement": "EC50", "result": "8.5 µM"}
{"Compound": "O=C1Nc2ccccc2C1=Nc1ccccc1I", "tested on": "L02", "assay": "cell growth or viability, MTT", "conditions": "48 h", "measurement": "IC50", "result": "77.5 µM"}
{"Compound": "C[C@H](Nc1ccc2c(c1)OCCn1cc(N3C(=O)OC[C@H]3C(F)F)nc1-2)C(N)=O", "tested on": "CAL-51", "assay": "cell growth or viability, ATP luminescence", "conditions": "5 days", "measurement": "EC50", "result": "1.26 µM"}
{"Compound": "CCOC(=O)C1=C(CN2CCN(Cc3ccc(B4OC(C)(C)C(C)(C)O4)cc3)CC2)NC(c2nccs2)=NC1c1ccc(F)cc1Br (stereo not drawn)", "tested on": "Hepatitis B virus", "assay": "viral replication, inhibitor, qPCR", "test system": "HepDES19", "conditions": "72 h", "measurement": "EC50", "result": "1.2 µM"}
{"Compound": "O=C1C(=Nc2cccc(Cl)c2)c2ccccc2N1Cc1ccc([N+](=O)[O-])cc1", "tested on": "L02", "assay": "cell growth or viability, MTT", "conditions": "48 h", "measurement": "IC50", "result": "22.7 µM"}
